Hits are enriched below; roughly 3.8% of the tested compounds scored in any of these assays.
Hep lipid drop – modulators of hepatic lipid droplet formation; inhibition, % at 6.5 µM; AML12 mouse hepatocytes, oleate lipid droplets, BODIPY imaging; 0.4% of 240,000 active;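 active means lipid droplet intensity inhibited by at least 50%, with more than 500 cells counted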
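Test system: AML12 hepatocytes (mouse); reagent: oleate loading, 100 µM; dosing: one dose, 6.5 µM compound; incubation: overnight exposure; signal: fluorescence imaging, 20x objective, two fields per well; read-out basis: % inhibition of corrected integrated BODIPY droplet signal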
NS3 helicase inh – inhibitors of Hepatitis C virus NS3 helicase | NS3 helicase DNA unwinding, Cy5 molecular beacon fluorescence | 0.56% of 290,000 active | inhibition, % at 10.9 µM;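 active means inhibition above the mean of all tested compounds plus 3 SD, set per campaign, cut at about 35% in these data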
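Control set: DMSO versus 110 µM thioflavine S; Material: NS3 helicase fragment of HCV; Measured by: Cy5 fluorescence at 0 and 60 min, beacon hairpin quenching; Read-out basis: percent inhibition from t60/t0 fluorescence ratio; Times: reaction time 60 min, 25 °C; Repeats: single replicate; Compound dosing: single dose, 10.9 µM nominal final, DMSO 0.8% final.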
HSP90 refold inh – blocks HSP90-mediated luciferase refolding in reticulocyte lysate; inhibition, % at 5.6 µM; Rabbit reticulocyte lysate, luciferase refolding luminescence, 3 h; AID 1789; 0.91% of 290,000 active;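 active means inhibition above the screen-wide mean plus 3 SD, computed separately per campaign, cut at about 16% in these data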;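 further: inhibitors lower the luminescence because luciferase stays unfolded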
HSF1 inh – HSF1 inhibition. NIH3T3-HGL HSE-luciferase, MG132-induced, luminescence 8 h; active compounds read low. activity change, negative = inhibition, % at 7.5 µM (by protocol). 0.77% of 300,000 active;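 active means more than half of replicate wells show activity change below -50%, luminescence cut by over half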;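 further: luciferase reports HSF-1 transcriptional activity via heat shock element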
HSF-1 act – increases HSF-1 driven luciferase reporter signal. NIH3T3-HGL HSF-1 luciferase reporter, MG132, 8 h; 100% = twice DMSO control signal. activation, % at 9 µM. 1.7% of 300,000 active. AID 504408;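 active means mean replicate activation of at least 50% with a set share of replicates each reaching 50%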
Hep lipid conf – hepatic lipid droplet formation inhibition, confirmed; shares compounds with Hep lipid drop; AML12 mouse hepatocytes, BODIPY lipid droplet imaging; droplets induced with 100 µM oleic acid; inhibition, % at 5.2 µM; 65% of 870 active; AID 463183;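 active means inhibition of lipid droplet metric at least 50%, with more than 300 cells in each of four replicates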
AML12 tox img – AML12 hepatocyte cytotoxicity (counter-screen); 3% of 870 active; shares compounds with Hep lipid drop; AID 463200; AML12 mouse hepatocytes, DAPI nuclear morphology cytotoxicity imaging; active compounds read high; cells fed 100 µM oleate overnight; z-score at 5 µM; in the data active means z-score above about 6.3;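 further: compound exposure lasted overnight at 37 °C before fixation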
AML12 tox conf – AML12 hepatocyte cytotoxicity, confirmed; shares compounds with Hep lipid drop; AML12 mouse hepatocyte viability, ATP luminescence; cells loaded with 100 µM oleic acid; cytotoxicity, % at 50 µM; 530 tested, under 10 active;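 active means cytotoxicity above 50% in each of four replicates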;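 further: compound exposure lasted overnight at 37 °C before the ATP read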
HSP90 inh confirm – HSP90 inhibition, confirmation assay; 64% of 2,300 active; rabbit reticulocyte lysate, luciferase refolding luminescence, 3 h; shares compounds with HSP90 refold inh; inhibition, % at 5.9 µM; AID 1846; in the data active means inhibition above about 18%
luciferase ctr – counter-screen for HSP90 inhibitors: inhibitors of firefly luciferase. shares compounds with HSP90 refold inh. purified native firefly luciferase, luminescence. inhibition, % at 5.9 µM. 48% of 2,300 active. AID 1847;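 active means inhibition above the mean inhibition of all tested sample wells plus 3 SD, cut at about 10% in these data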
Target sequence (P08659 whole entry, looked up): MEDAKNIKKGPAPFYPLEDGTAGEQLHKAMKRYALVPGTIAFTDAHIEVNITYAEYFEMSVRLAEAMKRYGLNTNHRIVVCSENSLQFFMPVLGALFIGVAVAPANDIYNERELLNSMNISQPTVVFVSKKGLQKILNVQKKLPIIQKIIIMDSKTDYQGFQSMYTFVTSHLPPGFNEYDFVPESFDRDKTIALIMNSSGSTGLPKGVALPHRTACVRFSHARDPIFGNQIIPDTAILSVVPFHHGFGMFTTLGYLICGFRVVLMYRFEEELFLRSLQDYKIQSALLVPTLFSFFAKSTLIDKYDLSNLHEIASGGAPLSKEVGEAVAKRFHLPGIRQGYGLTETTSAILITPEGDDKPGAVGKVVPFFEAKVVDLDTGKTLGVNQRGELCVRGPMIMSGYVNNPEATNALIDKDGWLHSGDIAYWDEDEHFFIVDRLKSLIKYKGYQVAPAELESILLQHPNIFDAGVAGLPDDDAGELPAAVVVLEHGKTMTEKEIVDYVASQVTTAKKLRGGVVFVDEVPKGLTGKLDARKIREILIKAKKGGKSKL
NS3 helicase cf – confirmation of Hepatitis C virus NS3 helicase inhibitors | NS3 helicase DNA unwinding, Cy5 molecular beacon fluorescence | inhibition, % at 10.9 µM | shares compounds with NS3 helicase inh | 31% of 1,600 active | AID 1943;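 active means inhibition above the mean of all tested compounds plus 3 SD, cutoff set per campaign, cut at about 36% in these data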
FID counter trip – intercalator displacement, NS3 helicase counter-screen; shares compounds with NS3 helicase inh; DNA fluorescent intercalator displacement, fluorescence; inhibition, % at 7.9 µM; 4% of 1,600 active; AID 1945; in the data active means inhibition above about 37%;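 further: higher means more displacement of ethidium bromide from the DNA hairpin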
Large screens that a line does not name were inactive (follow-up assays come after a bar, where shown).

CCOc1ccccc1-n1c(O)c(C=Nc2ccc(N(CC)CC)cc2)c(=O)[nH]c1=O	NS3 helicase inh 54 (no result: Hep lipid drop) | NS3 helicase cf inactive | FID counter trip inactive
CN(C)C(=O)Oc1ccc(-c2cn3cc(Cl)ccc3n2)cc1	HSP90 refold inh 32.5 | HSP90 inh confirm 33.6 | luciferase ctr 21.4
COc1ccc(-c2cc(=NCCC(=O)O)c3cc(C)ccc3o2)cc1	none
O=C(NC1CCCCC1)Oc1cc2oc(=O)sc2cc1Cl	HSP90 refold inh 17.7 | HSP90 inh confirm inactive | luciferase ctr inactive
Cc1ccc(OCCOc2cccc(C=C3C(=O)NC(=O)NC3=O)c2)cc1	HSP90 refold inh 30.4 | HSP90 inh confirm 44.6 | luciferase ctr 14.3
CCC(=NCCCN(C)C)c1c(O)n(-c2ccc(OC)cc2)c(=O)[nH]c1=O	none
O=C(CCS(=O)(=O)c1ccc(Br)cc1)N1CCC2(CC1)OCCO2	HSP90 refold inh 77.7 (no result: HSF1 inh, HSF-1 act) | HSP90 inh confirm inactive | luciferase ctr inactive
CN(C)[C@@H]1C(=O)C(C(N)=O)=C(O)[C@@]2(O)C(=O)C3=C(O)c4c(O)cccc4[C@@](C)(O)[C@H]3[C@H](O)[C@@H]12	NS3 helicase inh 36 | NS3 helicase cf 97 | FID counter trip inactive
CN(C)[C@@H]1C(=O)C(C(N)=O)=C(O)[C@@]2(O)C(=O)C3=C(O)c4c(O)cccc4[C@@](C)(O)C3C[C@@H]12 (some centres not stated)	none (no result: Hep lipid drop, NS3 helicase inh, HSP90 refold inh)
Cc1ccc(/C=C2\C(=O)NC(=S)N(c3ccc(F)cc3)C2=O)o1	none
Cc1ccc(C(=O)O)cc1N=Nc1c(O)[nH]c(=O)[nH]c1=O	none
COc1ccc(N2C(=O)NC(=O)/C(=C\c3cn(C)c4ccccc34)C2=O)cc1	HSP90 refold inh 27.9 | HSP90 inh confirm inactive | luciferase ctr inactive
Cc1ccc(CN2CCCN(Cc3ccc(C)cc3)S2(=O)=O)cc1	HSP90 refold inh 18.0 | HSP90 inh confirm inactive | luciferase ctr inactive
CCC(=O)OC1(Cc2ccc(CC)cc2)CC(C)N(C)CC1C (configuration not stated)	none
Cc1cccc(CN2CCCN(Cc3ccc(Cl)cc3)S2(=O)=O)c1	none
O=c1[nH]c(=O)n(Cc2ccco2)c(O)c1C=NC1CC1	none (no result: Hep lipid drop)
COc1ccc(N2CCN(Cc3nc4ccccc4[nH]3)CC2)cc1	NS3 helicase inh 38 | NS3 helicase cf inactive | FID counter trip inactive
CCOP(=O)(OCC)/C(C#N)=C/c1ccoc1	none
O=C1NC(=O)N(Cc2ccco2)C(=O)/C1=C\c1cccn1CCOc1ccc(Cl)cc1	NS3 helicase inh 44 | NS3 helicase cf inactive | FID counter trip inactive
O=C(c1ccccc1F)N1CCC2(CC1)OCCO2	none
COc1ccc(-n2c(/C=C/c3ccc(O)cc3)nc3ccccc3c2=O)cc1	none
Cc1cccc(NC(=O)[C@@H](NC(=O)N2C[C@H]3C[C@@H](C2)c2cccc(=O)n2C3)C(C)C)c1	none (no result: Hep lipid drop)
O=C1NC(=O)N(Cc2ccco2)C(=O)/C1=C/c1ccc(-c2cccc([N+](=O)[O-])c2)o1	NS3 helicase inh 38.6 | NS3 helicase cf 66.5 | FID counter trip inactive
CCn1nc(/C=C/c2ccccc2)nc2c(=O)n(C)c(=O)nc1-2	HSP90 refold inh 85.2 (no result: HSF1 inh, HSF-1 act) | HSP90 inh confirm 96.2 | luciferase ctr 87.7
CCn1c(C(=O)N2CCC(C(=O)N3CCC4(CC3)OCCO4)CC2)cc2sccc21	none (no result: Hep lipid drop, HSF1 inh, HSF-1 act)
CCOP(=O)(OCC)C(NS(=O)(=O)c1ccccc1)C(Cl)(Cl)Cl (configuration not stated)	none
CCOc1ccc(-n2c(O)c(N=Nc3c(C)n(C)n(-c4ccccc4)c3=O)c(=O)[nH]c2=O)cc1	none
CN(C)C(=O)Oc1cccc(-c2cn3cc(Cl)ccc3n2)c1	none
CCOc1cccc(N2C(=O)/C(=C/c3ccco3)C(=O)NC2=S)c1	HSP90 refold inh 32.2 | HSP90 inh confirm inactive | luciferase ctr 18.7
COc1cccc(N(C(C)=O)C2=NCCCS2)c1	none
COc1ccccc1OCCCn1cc(C=O)c2ccccc21	HSP90 refold inh 18.1 | HSP90 inh confirm 21.5 | luciferase ctr inactive
O=C(c1ccc(CS(=O)(=O)c2ccc(Br)cc2)o1)N1CCC2(CC1)OCCO2	none (no result: Hep lipid drop)
O=C(O)C1(Br)CC12c1ccccc1-c1ccccc12 (configuration not stated)	none (no result: Hep lipid drop, NS3 helicase inh, HSP90 refold inh)
CC1CN=C(NC(C)c2ccccc2)S1 (configuration not stated)	HSP90 refold inh 17.2 | HSP90 inh confirm inactive | luciferase ctr inactive
Cc1ccccc1-n1c(O)c(C=Nc2ccc3c(c2)OCO3)c(=O)[nH]c1=O	NS3 helicase inh 37 (no result: Hep lipid drop) | NS3 helicase cf inactive | FID counter trip inactive
O=C(c1ccccc1)c1cn(CC(=O)N2CCOCC2)c2ccccc12	NS3 helicase inh 57 | NS3 helicase cf inactive | FID counter trip inactive
CCCC12CN3CN(C1)CC(CCC)(C3)C2O (configuration not stated)	none (no result: Hep lipid drop, HSF1 inh, HSF-1 act)
C=CCN1C(=O)NC(=O)/C(=C\c2ccc(-c3ccccc3[N+](=O)[O-])o2)C1=O	none
COc1cc(C(c2c(C)[nH]n(-c3ccccc3)c2=O)c2c(C)[nH]n(-c3ccccc3)c2=O)cc(OC)c1OC	HSP90 refold inh 55.7, HSF-1 act 55.2 | HSP90 inh confirm inactive | luciferase ctr inactive
CC(C)OCCCNC(=O)c1c(N)n(CC2CCCO2)c2nc3ccccc3nc12 (configuration not stated)	Hep lipid drop 51.0 | Hep lipid conf inactive | AML12 tox img inactive | AML12 tox conf inactive
CC(C)N1C(=O)/C(=C/C=C/c2ccco2)C(=O)N(Cc2ccco2)C1=O	none (no result: Hep lipid drop)
CCOC(=O)C1CCN(/C=C2/C(=O)NC(=O)N(c3ccc(OCC)cc3)C2=O)CC1	HSP90 refold inh 23.7 (no result: Hep lipid drop, HSF1 inh, HSF-1 act) | HSP90 inh confirm inactive | luciferase ctr inactive
Nc1nnc(P(c2ccccc2)c2ccccc2)s1	none
Nc1cc(Cl)c2nonc2c1[N+](=O)[O-]	Hep lipid drop 112.8 (no result: HSF1 inh, HSF-1 act) | Hep lipid conf inactive | AML12 tox img inactive
CCCCCCOc1ccc(CN2CCN(CC)CC2)cc1	HSP90 refold inh 29.5 (no result: HSF1 inh, HSF-1 act) | HSP90 inh confirm 24.8 | luciferase ctr inactive

Screening data deposited in PubChem BioAssay by several laboratories.
